Data from PMC3769332 (Molecular & Cellular Proteomics : MCP, 2013).
Ends that are not written are not given here.

Tests used:
Xenopus embryo = experiment: Neural tube closure in Xenopus embryos; assay type: in vivo, Xenopus laevis; conditions: MO injected in dorsal blastomeres at 4- to 8-cell stage
SCRIB_3 = biological target: T1, SCRIB_3 (Homo sapiens, UniProt Q14160); experiment: HTRF peptide-GST-PDZ binding
T1 sequence (Q14160 1004-1093 limits assumed): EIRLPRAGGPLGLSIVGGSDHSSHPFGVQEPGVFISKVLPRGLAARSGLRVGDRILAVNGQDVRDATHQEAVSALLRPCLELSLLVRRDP

Scrib PDZ1 = experiment: HTRF peptide binding to Scrib PDZ1; set-up: species or system human
GST-Scrib PDZ3 = biological target: T2, GST-Scrib PDZ3 (human, UniProt Q14160 994-1103); experiment: AlphaScreen or HTRF
T2 sequence (looked up): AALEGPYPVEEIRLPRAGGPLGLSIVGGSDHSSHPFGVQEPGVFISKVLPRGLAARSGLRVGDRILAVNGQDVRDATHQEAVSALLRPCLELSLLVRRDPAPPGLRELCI

Scrib PDZ4 = experiment: GST-Scrib PDZ pull-down, individual domain; assay type: binding, human; conditions: pull-down on HEK 293T extracts
[1] = test system: GST fused to the four Scrib PDZ domains; experiment: GST-Scrib PDZ pull-down; assay type: binding, human; conditions: pull-down on transfected HEK 293T extracts
wild-type MEFs = experiment: Boyden chamber cell migration, wild-type MEF; assay type: cell-based, mouse; conditions: serum-induced
Summary of the method: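 MEFs, wild-type or Crc/Crc, nucleofected transiently with GFP or GFP-Vangl2, then serum-starved 16 h and plated in the upper chamber of 8-μm pore polycarbonate transwells. Filter underside coated with human fibronectin ([…]). Serum (FCS) served as chemoattractant. Migrated cells were fixed in 4% formaldehyde, stained with 0.1% crystal violet and counted. Mann–Whitney U test versus control.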

MEF^Crc/Crc = experiment: Boyden chamber cell migration, MEF Crc/Crc; assay type: cell-based, mouse; conditions: MEFs deficient for Scrib, serum-induced
T47D cells = experiment: Boyden chamber cell migration, T47D; assay type: cell-based; conditions: stimulation with 1 nM HRG, 12 h
Summary of the method: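 Transwell migration through 8-μm pore polycarbonate membranes, underside coated with 25 μg/ml rat-tail collagen I. T47D cells were lipofectamine-transfected with pEGFP, pEGFP-Vangl2 or mutants, serum-starved 16 h, and seeded in the top chamber. The bottom chamber held medium with or without HRG for 12 h. Non-migrated cells were scraped off; migrated cells were fixed in 4% formaldehyde, crystal violet-stained (0.1%) and counted. Fold change, three independent experiments summed.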

Scrib PDZ3 domain = experiment: GST-Scrib PDZ pull-down, individual domain; assay type: binding, human; conditions: pull-down on HEK 293T extracts
SNX27 = experiment: Co-affinity purification with SNX27, HEK 293T; assay type: cell-based; conditions: streptavidin affinity purification, Western blot

SNX27 MO: morpholino 5′-TCCCCCTCCTCGTCCGCCATCTTTT-3′ targeting SNX27 translation initiation (all phosphorodiamidate morpholino (PMO))
neural tube closure (Xenopus embryo): neural tube closure was strongly impaired in a dose-dependent manner

KSHKFVMRLQSETSV [Vangl2]
EC50 (SCRIB_3): 13 µM

H-VLKNMNDPAWDETNL-OH [βPIX]
binding to Scrib PDZ3 (SCRIB_3; HTRF): able to bind | binding to Scrib PDZ1 (Scrib PDZ1): strongly bound

MSCCRSSRTRRETQL [synthetic E6 carboxy-terminal peptide]
EC50 (GST-Scrib PDZ3): 0.4 µM

VLKNMNDPAWDETNL [soluble non-biotinylated βPIX carboxy-terminal peptide (HTRF)]
EC50 (GST-Scrib PDZ3): 8 µM

B1: GFP-Vangl2: GFP fusion of Vangl2 overexpressed in cells (protein)
chain: MDTESQYSGYSYKSGHSRSSRKHRDRRDRHRSKSRDGGRGDKSVTIQAPGEPLLDNESTRGDERDDNWGETTTVVTGTSEHSISHDDLTRIAKDMEDSVPLDCSRHLGVAAGATLALLSFLTPLAFLLLPPLLWREELEPCGTACEGLFISVAFKLLILLLGSWALFFRRPKASLPRVFVLRALLMVLVFLLVVSYWLFYGVRILDARERSYQGVVQFAVSLVDALLFVHYLAVVLLELRQLQPQFTLKVVRSTDGASRFYNVGHLSIQRVAVWILEKYYHDFPVYNPALLNLPKSVLAKKVSGFKVYSLGEENSTNNSTGQSRAVIAAAARRRDNSHNEYYYEEAEHERRVRKRRARLVVAVEEAFTHIKRLQEEEQKNPREVMDPREAAQAIFASMARAMQKYLRTTKQQPYHTMESILQHLEFCITHDMTPKAFLERYLAAGPTIQYHKERWLAKQWTLVSEEPVTNGLKDGIVFLLKRQDFSLVVSTKKVPFFKLSEEFVDPKSHKFVMRLQSETSV
binding to individual GST-Scrib PDZ4 (Scrib PDZ4): some weak binding | binding to GST-Scrib PDZ1-4 [1]: efficient binding | effect on cell migration (wild-type MEFs): increased cell migration | effect on cell migration (MEF^Crc/Crc): not significantly affected relative to control conditions | effect on cell migration (T47D cells): increased cell migration | effect on cell migration (T47D cells; listed as GFP-Vangl2^Lp): did not affect this increased cell migration | binding to individual GST-Scrib PDZ3 (Scrib PDZ3 domain): most efficient

B2: HA-tagged Vangl2: HA-tagged Vangl2 expressed in HEK 293T cells (protein)
chain: B1 chain
interaction with SNX27 (SNX27): interacts

B3: GFP-Vangl2ΔTSV: GFP-Vangl2 with deletion of the classical PDZ binding motif (protein)
chain: MDTESQYSGYSYKSGHSRSSRKHRDRRDRHRSKSRDGGRGDKSVTIQAPGEPLLDNESTRGDERDDNWGETTTVVTGTSEHSISHDDLTRIAKDMEDSVPLDCSRHLGVAAGATLALLSFLTPLAFLLLPPLLWREELEPCGTACEGLFISVAFKLLILLLGSWALFFRRPKASLPRVFVLRALLMVLVFLLVVSYWLFYGVRILDARERSYQGVVQFAVSLVDALLFVHYLAVVLLELRQLQPQFTLKVVRSTDGASRFYNVGHLSIQRVAVWILEKYYHDFPVYNPALLNLPKSVLAKKVSGFKVYSLGEENSTNNSTGQSRAVIAAAARRRDNSHNEYYYEEAEHERRVRKRRARLVVAVEEAFTHIKRLQEEEQKNPREVMDPREAAQAIFASMARAMQKYLRTTKQQPYHTMESILQHLEFCITHDMTPKAFLERYLAAGPTIQYHKERWLAKQWTLVSEEPVTNGLKDGIVFLLKRQDFSLVVSTKKVPFFKLSEEFVDPKSHKFVMRLQSE
effect on cell migration (T47D cells): in contrast to the deletion of the classical PDZ binding motif
